HTRA1 inhibitor – HTRA1 serine protease inhibitors, primary screen, biochemical, fluorescence polarization, HTS; AID 504803, 2011; Q92743; 340,000 compounds, 0.5% hits; inhibition, % at 5.96 µM; recombinant HTRA1, FP-rhodamine activity-based probe; in the data active means inhibition above about 36%
SIAE primary – human SIAE inhibitors, primary screen, biochemical, fluorescence polarization, FP-Rh probe, 1536-well HTS; 370,000 compounds, 0.69% hits; Sialate O-acetylesterase (Homo sapiens), Q9HAT2; AID 1053197, 2014; inhibition, % at 9.66 µM; SIAE FP-Rh probe binding;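 active means inhibition above a cutoff: mean of compounds within the control limits plus 3 SD of those, cut at about 17% in these data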
Target sequence (Q9HAT2 whole entry, looked up): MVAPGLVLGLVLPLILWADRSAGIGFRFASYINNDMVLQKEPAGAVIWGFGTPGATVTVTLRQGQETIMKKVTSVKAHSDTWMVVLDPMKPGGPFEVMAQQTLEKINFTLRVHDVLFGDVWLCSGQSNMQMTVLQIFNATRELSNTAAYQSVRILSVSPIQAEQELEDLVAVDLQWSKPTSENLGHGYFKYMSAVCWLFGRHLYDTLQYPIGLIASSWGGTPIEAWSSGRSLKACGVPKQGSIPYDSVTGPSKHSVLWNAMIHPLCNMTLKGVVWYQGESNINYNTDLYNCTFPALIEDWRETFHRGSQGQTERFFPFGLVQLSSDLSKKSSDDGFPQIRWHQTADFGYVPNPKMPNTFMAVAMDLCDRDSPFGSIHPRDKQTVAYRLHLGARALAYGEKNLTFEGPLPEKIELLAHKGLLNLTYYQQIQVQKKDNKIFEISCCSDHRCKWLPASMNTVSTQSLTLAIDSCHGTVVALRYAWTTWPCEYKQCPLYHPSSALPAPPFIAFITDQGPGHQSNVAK
PRMT1 inh – PRMT1 methyltransferase inhibitors, primary screen, biochemical, fluorescence polarization | Protein arginine N-methyltransferase 1 (Homo sapiens), Q99873 | 370,000 compounds, 1.3% hits | inhibition, % at 2.79 µM | recombinant PRMT1, activity-based probe fluorescence polarization;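 active means inhibition above about 21% made by adding two undisclosed values, limit read from the data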
TCR CD3 inh – inhibitors of human TCR-CD3 interaction, primary screen, biochemical, fluorescence, TAMRA-labeled TCR probe. T-cell receptor (TCR). inhibition, % at 9.4 µM. 360,000 compounds, 0.37% hits; in the data active means inhibition above about 19%;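 further: recombinant mutant TCR 2C K166C tagged with TAMRA read by polarization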
ABHD4 inh – ABHD4 inhibitors, primary screen, biochemical, fluorescence polarization, mouse; (Lyso)-N-acylphosphatidylethanolamine lipase (Mus musculus), Q8VD66; purified mABHD4, FP-Rh probe fluorescence polarization; 370,000 compounds, 0.54% hits; inhibition, % at 8.92 µM;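 active means inhibition exceeding the mean over every tested compound plus 3 SD, cut at about 30% in these data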
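Doses – 8.92 µM, single dose · Material – wild-type mouse ABHD4 protein · Replication – single well per compound (singlicate) · Measure – percent inhibition of probe binding, normalized to plate controls · Schedule – 45 min compound pre-incubation plus 60 min probe step, 25 °C · Detection – fluorescence polarization with parallel and perpendicular emission, 525/598 nm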
PRMT1 confirm – PRMT1 methyltransferase inhibitors, confirmation, biochemical, fluorescence polarization, triplicate; 3,300 compounds, 42% hits; inhibition, % at 2.79 µM; shares compounds with PRMT1 inh; recombinant His-PRMT1, activity-based probe fluorescence polarization;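 active means mean inhibition across replicates above the hit cutoff derived for the earlier primary screen, cut at about 22% in these data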
Each line names hits and unclear results; the compound was inactive in the other large screens (follow-up assays come after a bar, where shown). In the library only some 2.5% were active in any assay of this set; here they are far more common.

CCOC(=O)[C@@]12CCC3=C1N(CCC3)C(=O)[C@H](CC(=O)NCc1ccccc1)C2	none (no result: HTRA1 inhibitor, TCR CD3 inh)
CCCCNC(=O)C1CCCN1C(=O)Nc1cc(Cl)cc(Cl)c1 (stereo unspecified)	none (no result: HTRA1 inhibitor, TCR CD3 inh)
CN1CCN(C(=O)CCN2C(=O)/C(=C\c3ccccc3F)SC2=S)CC1	PRMT1 inh 27.5 | PRMT1 confirm inactive
CCOC(=O)NC(=O)/C(C#N)=C\Nc1ccc(Cl)cc1Cl	none
Cc1cc2c(cc1C)/C(=C\C(N)=O)NC(C)(C)C2	PRMT1 inh 26.2 | PRMT1 confirm 33.7
O=[N+]([O-])c1cc(C=NN2CCN(Cc3ccccc3Cl)CC2)ccc1Cl	none (no result: HTRA1 inhibitor, TCR CD3 inh)
Nc1ccccc1SSc1ccccc1N	PRMT1 inh 83 | PRMT1 confirm 84
COC(=O)c1ccc(CN2CCCC(C(=O)Nc3cccc(-n4cccn4)c3)C2)cc1 (stereo unspecified)	none
COc1ccc(NC(=S)N(CCC(C)C)C2CCN(C(C)C)CC2)cc1Cl	PRMT1 inh 54 | PRMT1 confirm 55
O=C(O)CN1C(=O)/C(=C/C=C/c2ccccc2)SC1=S	none
Cc1ccccc1/C=N/n1c(-c2cc(-c3ccccc3)n[nH]2)n[nH]c1=S	none
CCCCNC(=S)NCc1ccc2c(c1)cc(C)n2C	none
Cc1ccc(CN2CCCCC(NC(=O)Nc3ccccc3)C2=O)cc1 (stereo unspecified)	none (no result: HTRA1 inhibitor, TCR CD3 inh)
CCOC(=O)C1CSCCS(=O)(=O)N1Cc1ccccc1F (stereo unspecified)	none (no result: HTRA1 inhibitor)
O=C(CCSc1ccc(Br)cc1)c1ccc(O)cc1	PRMT1 inh 30.8 | PRMT1 confirm inactive
CC(=O)c1cccc(NC(=O)/C(=C/c2ccco2)NC(=O)c2ccco2)c1	PRMT1 inh 46 | PRMT1 confirm 27
COC(=O)C1=C2SC(C)C(=O)N2C(N)=C(C#N)C1c1cc(OC)c(OC)c(OC)c1 (stereo unspecified)	PRMT1 inh 30.9 | PRMT1 confirm inactive
Cc1ccc(N2C(=O)CC(SCC(=O)Nc3ccc(S(N)(=O)=O)cc3)C2=O)cc1 (stereo unspecified)	PRMT1 inh 53 | PRMT1 confirm 66
c1coc(C2Nc3ccccc3-c3nc4ccccc4n32)c1 (stereo unspecified)	PRMT1 inh 44.8 | PRMT1 confirm inactive
NC(=O)c1ccc(SCC(=O)OCC(=O)NCc2cccs2)c([N+](=O)[O-])c1	PRMT1 inh 45 | PRMT1 confirm inactive
Cc1ccc(/C=c2\sc3n(c2=O)CN(c2cccc(Br)c2)CN=3)o1	PRMT1 inh 34 | PRMT1 confirm inactive
Cc1ccc2nc(-c3ccco3)c(Cc3ccsc3)n2c1	PRMT1 inh 35.0 (no result: HTRA1 inhibitor) | PRMT1 confirm 26.7
COc1ccc(C2=Nn3c(nnc3C3CCCCC3)SC2)cc1	none (no result: HTRA1 inhibitor, TCR CD3 inh)
CCOc1ccc(-n2ccnc(SCC(=O)NC3CCCC3)c2=O)cc1	none
C(=N\Nc1nc(N2CCCCC2)nc(N2CCCCC2)n1)/c1c[nH]c2ccccc12	none
CC(=O)c1cccc(N=c2scc(-c3ccc(S(=O)(=O)N4CCOCC4)cc3)n2CCO)c1	PRMT1 inh 69 | PRMT1 confirm inactive
COc1ccc(N2C(=O)CC(N3CCC(c4nc5ccccc5[nH]4)CC3)C2=O)cc1 (stereo unspecified)	PRMT1 inh 54 | PRMT1 confirm inactive
O=C1C(Cl)=C(Nc2ccccc2O)C(=O)N1CCc1ccccc1	PRMT1 inh 29.6 | PRMT1 confirm 53.5
CS(=O)(=O)N1N=C(c2cccs2)CC1c1ccco1 (stereo unspecified)	PRMT1 inh 41.1 | PRMT1 confirm inactive
O=[N+]([O-])c1cccc(C(=S)N2CCN(c3ccccc3)CC2)c1	PRMT1 inh 35 | PRMT1 confirm inactive
O=C(/C=C/c1ccccc1)c1ccccc1	none
CC(=O)Nc1ccc(SCC(=O)Nc2ccc(Cl)cn2)cc1	PRMT1 inh 28 | PRMT1 confirm 37
COc1ccc(CCNC2CC(=O)N(CCc3ccc(OC)c(OC)c3)C2=O)cc1 (stereo unspecified)	PRMT1 inh 78 | PRMT1 confirm inactive
Oc1ccc(CNc2cccnc2)c2cccnc12	PRMT1 inh 39.3 (no result: HTRA1 inhibitor, TCR CD3 inh) | PRMT1 confirm 34.3
O=C(O)c1cc(N/N=C/c2ccc(-c3ccc(F)cc3)o2)ccc1Cl	PRMT1 inh 34 | PRMT1 confirm inactive
CCCN(C(=O)C1CCCN(c2ncnc3c2nc2n3CCCCC2)C1)c1ccccc1C (stereo unspecified)	none (no result: HTRA1 inhibitor)
COc1ccc(S(=O)(=O)N2CCN(C(=O)C3CCCO3)CC2)cc1 (stereo unspecified)	none
O=C(C1CC1)N1CCC(C(O)(c2ccccc2)c2ccccc2)CC1	none
Cc1ccc(-n2c(Cc3cccs3)nnc2SCC(=O)Nc2ccccc2-c2ccccc2)cc1	none (no result: HTRA1 inhibitor, TCR CD3 inh)
Cc1ccc(/C=C/C(=O)Nc2cccc3ncccc23)o1	PRMT1 inh 69.0 | PRMT1 confirm 28.2
Nc1nc(N)c2[nH]c(=S)[nH]c2n1	PRMT1 inh 53.6 | PRMT1 confirm inactive
Cc1[nH]c2ccc(OCc3ccccc3)cc2c1CCN1C(=O)OC(C)(C)C1(C)O (stereo unspecified)	none
O=c1[nH]c2ccc(Cl)cc2c(-c2ccccc2)c1SC(=S)N1CCCCC1	PRMT1 inh 44 | PRMT1 confirm 24
Cc1nn(C)c(C)c1N1C(=O)c2cccc3c(Br)ccc(c23)C1=O	PRMT1 inh 57 | PRMT1 confirm inactive
O=C(CCN1C(=O)/C(=C/c2ccco2)SC1=S)Nc1ccc(O)cc1C(=O)O	PRMT1 inh 68 | PRMT1 confirm 38
Cc1cc(C)n(CCc2nc(-c3ccc(C)o3)cs2)n1	PRMT1 inh 68.5 | PRMT1 confirm 33.6
CCCC(=O)Nc1nc2ccc(OC)cc2s1	none
NC(=O)C1CCN(C2CC(=O)N(Cc3cccs3)C2=O)CC1 (stereo unspecified)	PRMT1 inh 74 | PRMT1 confirm inactive
CC(=O)N1CCc2cc(Br)c(S(=O)(=O)NCc3ccc(Cl)cc3)cc21	none (no result: HTRA1 inhibitor, TCR CD3 inh)
C[C@H](O)[C@@H]1CN2CCc3ccc(N4CCOCC4)cc3[C@@H]2C[C@@H]1N(C)C(=O)c1ccco1	none (no result: HTRA1 inhibitor, TCR CD3 inh)
COc1ccc([C@H]2OC(=O)C[C@@H]2C(=O)N2CCN(c3ccccc3F)CC2)cc1OC	none (no result: HTRA1 inhibitor, TCR CD3 inh)
CC(=O)Nc1ccc(SCC(=O)N(CCC#N)c2ccc(C)cc2)cc1	PRMT1 inh 39.1 | PRMT1 confirm inactive
